Measurements: paper PMC6148399 (SLAS discovery : advancing life sciences R & D, 2018)

Key:
IP6K1 = IP6K1 (Homo sapiens, UniProt Q92551); conditions: cited from earlier work
human IP6K2 = target: T1, human IP6K2 (Homo sapiens, UniProt Q9UHH9); experiment: IP6K2 TR-FRET assay for ADP detection; assay type: biochemical; conditions: read-out: IC50 for IP6K2; TR-FRET Adapta, 400 nM IP6K2, 10 µM ATP, 10 µM InsP6
T1 sequence (Q9UHH9 1-426): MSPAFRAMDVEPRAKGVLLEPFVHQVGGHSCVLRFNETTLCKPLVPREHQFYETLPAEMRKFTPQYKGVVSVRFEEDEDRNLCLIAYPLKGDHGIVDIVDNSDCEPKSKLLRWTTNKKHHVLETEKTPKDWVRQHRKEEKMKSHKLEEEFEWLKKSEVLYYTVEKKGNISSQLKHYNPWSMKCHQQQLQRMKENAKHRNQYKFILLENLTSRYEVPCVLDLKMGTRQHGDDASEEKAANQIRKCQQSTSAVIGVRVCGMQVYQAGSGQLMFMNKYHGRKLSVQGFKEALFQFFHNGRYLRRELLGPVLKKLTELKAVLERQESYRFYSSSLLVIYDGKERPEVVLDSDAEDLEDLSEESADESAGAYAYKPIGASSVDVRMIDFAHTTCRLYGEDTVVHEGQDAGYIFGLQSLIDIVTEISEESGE
Summary of the method: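 Buffer: 50 mM HEPES pH 7.5, 0.01% Brij-35, 10 mM MgCl2, 1 mM EGTA. Test compound (3-fold, 10-point dilutions) preincubated 10–20 min at room temperature with enzyme, then ATP/InsP6 added; 30 min reaction. Detection: 2 nM Eu-anti-ADP antibody, 12 nM ADP tracer, 10 mM EDTA (final), 30 min. 665/615 nm ratio; inhibition scaled DMSO-only (0%) to no-enzyme (100%); ~20% ATP turnover.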

Sequence of IP6K1 (Q92551 whole entry, species assumed): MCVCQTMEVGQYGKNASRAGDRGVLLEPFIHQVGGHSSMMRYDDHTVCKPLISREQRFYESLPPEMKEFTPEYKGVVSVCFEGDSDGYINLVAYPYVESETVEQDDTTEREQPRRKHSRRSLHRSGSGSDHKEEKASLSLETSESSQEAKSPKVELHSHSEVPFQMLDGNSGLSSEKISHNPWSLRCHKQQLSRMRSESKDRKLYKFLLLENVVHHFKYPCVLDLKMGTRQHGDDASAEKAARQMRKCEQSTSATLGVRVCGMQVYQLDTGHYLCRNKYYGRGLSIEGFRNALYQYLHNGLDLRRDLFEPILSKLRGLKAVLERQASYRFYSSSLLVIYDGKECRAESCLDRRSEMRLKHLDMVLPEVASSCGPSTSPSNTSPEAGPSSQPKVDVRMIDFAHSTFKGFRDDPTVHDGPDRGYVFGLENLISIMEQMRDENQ

SMILES: O=[N+]([O-])c1ccc(CNc2nc(NCc3cccc(C(F)(F)F)c3)nc3nc[nH]c23)cc1 [TNP, N2-(m-(trifluoromethyl)benzyl) N6-(p-nitrobenzyl)purine]
- IC50 (IP6K1; read-out: IC50 previously reported for IP6K1): 0.43 µM
- Ki (IP6K1; read-out: Ki previously reported for IP6K1): 0.24 µM
- IC50 (human IP6K2): 7.36 µM
